Results as given in PubChem BioAssay.
The source made the active and inactive calls.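 The calls were made as follows, unless noted: active = visual image review flags a hit and inhibition of aggregation exceeds 20%; inconclusive = visual hit but inhibition at or below 20%; inactive = no hit on visual image review.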

Experiments:
[1] = inhibitors of TNFa-induced NFkB p65 translocation, primary screen, imaging, HUVEC, MLSMR starter and 10KST1 sets (AID 438;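 active = inhibition above 20% together with a positive visual image hit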;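 also: compound added about 3h40 before a 20 min TNFalpha stimulation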;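 as to inhibition: signal is the nuclear over cytoplasmic p65 intensity ratio per well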); conditions: HUVEC TNFa-induced p65 nuclear translocation; cell count: measured here: nuclei count (cytotoxicity indicator), at 2.08 µM; inhibition: at 2 µM, stronger effect = higher value, 0% TNFa-plus-vehicle, 100% no-TNFa wells
[2] = inhibitors of mutant huntingtin aggregation, primary screen, imaging, exon1htt(103Q)mCFP cells, high-content imaging (AID 483); conditions: exon1htt(103Q)mCFP cell line, aggregate imaging, at 2 µM; inhibition of aggregation: stronger effect = higher value; nuclei count: measured here: cell count, toxicity;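 also: compound exposure lasted 3 days before fixation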;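 as to nuclei count: percent of the per-plate median nuclei count of sample wells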
[3] = inhibitors of E-selectin induction by TNFa, primary screen, imaging, HUVEC, immunofluorescence, MLSMR starter and 10KST1 sets (AID 487;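 active = visually confirmed hit in the image check and inhibition above 20%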;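 as to inhibition: signal is fraction of cell area covered by stained E-selectin grains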;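 as to nuclei count: 100% = median nuclei count of all wells on the same plate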); conditions: HUVEC TNFalpha-induced E-selectin immunofluorescence imaging, at 2 µM; inhibition: stronger effect = higher value; nuclei count: measured here: cell number, toxicity
[4] = molecular target: Voltage-gated potassium channel subunit beta-2 (Rattus norvegicus) (UniProt P62483); experiment: KvBeta enzyme negative modulators, primary screen, biochemical, NADPH fluorescence (AID 622;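 active = fluorescence slope higher than the sample average by over 3 SD, cut at about -0.22 in these data, passing the limit was not always enough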;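 also: slope of raw intensity against log time taken from 70 to 1610 s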); conditions: recombinant KvBeta, 4-cyanobenzaldehyde reduction, at 10 µM, stronger effect = higher value
[5] = molecular target: Voltage-gated potassium channel subunit beta-2 (Rattus norvegicus) (UniProt P62483); experiment: KvBeta positive modulators, primary screen, biochemical, NADPH fluorescence (AID 623;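 active = NADPH fluorescence slope more negative than the mean of all samples by about 3 SD, 99.7% confidence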;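 also: fluorescence intensity change per second fitted from 20 to 320 s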); conditions: Recombinant KvBeta, NADPH fluorescence decrease slope, 10 min; at 10 µM; stronger effect = lower value
[6] = molecular target: Muscarinic acetylcholine receptor M4 (Homo sapiens) (UniProt P08173); experiment: compounds altering M4/GIRK thallium flux, either direction, primary screen, M4 allosteric agonist project, cell-based, HEK293 M4/GIRK, BTC-AM (AID 625;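 active = fluorescence slope after compound addition differing from the mean of all tested samples at 99.7% confidence, mostly higher but some lower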;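 also: thallium influx through GIRK channels coupled to M4 in HEK293 cells with BTC-AM dye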); conditions: at 10 µM, actives lie on both sides
Procedure, shortened: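 Material: M4/GIRK1/GIRK2 stable HEK293 cell line. Medium: pH 7.3 thallium assay buffer. Dosing: single compound concentration, 10 µM final. Schedule: 1 h dye loading, 2 min kinetic read. Measured by: kinetic fluorescence with BTC-AM dye. Read-out: post-addition slope, 15–24 s, of baseline-normalized fluorescence. Benchmarks: carbachol and DMSO controls.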

[7] = inhibitors of Sendai virus-induced IRF3 signaling, primary screen, TLR/RLR signaling modifier project, cell-based, Sendai virus stimulus, luciferase, 10K MLSCN set (AID 602276;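 active = inhibition at or above 50% at 10 µM; inactive = inhibition below 50%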;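 also: firefly luciferase from ISG56 promoter only with Renilla not read in this screen; 0% = Sendai virus plus DMSO and 100% = medium plus DMSO without virus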); conditions: HEK293 RL24 IRF3 luciferase reporter, at 10 µM, stronger effect = higher value
[8] = inhibitors of poly I:C-induced TLR3 signaling, primary screen, cell-based, poly I:C stimulus, luciferase, 10K MLSCN set (AID 602277;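 active = inhibition of the reporter signal at or above 50%; inactive = inhibition below 50%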); conditions: HEK293-TLR3 RL24 IRF3 luciferase reporter, at 10 µM, stronger effect = higher value

Chain of Muscarinic acetylcholine receptor M4 (Homo sapiens) (P08173 whole entry, looked up): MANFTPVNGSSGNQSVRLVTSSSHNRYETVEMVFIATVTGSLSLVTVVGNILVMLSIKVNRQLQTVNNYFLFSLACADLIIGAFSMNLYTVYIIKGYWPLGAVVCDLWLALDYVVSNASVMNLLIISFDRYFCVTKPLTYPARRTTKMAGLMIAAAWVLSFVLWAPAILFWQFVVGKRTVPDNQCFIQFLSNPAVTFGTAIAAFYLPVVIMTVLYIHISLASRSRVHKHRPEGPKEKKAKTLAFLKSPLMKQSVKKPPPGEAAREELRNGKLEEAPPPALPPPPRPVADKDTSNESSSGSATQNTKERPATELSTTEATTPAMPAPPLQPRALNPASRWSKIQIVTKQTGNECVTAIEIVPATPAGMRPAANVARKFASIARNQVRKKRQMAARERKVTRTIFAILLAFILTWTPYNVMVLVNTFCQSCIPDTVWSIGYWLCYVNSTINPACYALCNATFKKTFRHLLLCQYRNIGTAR
Chain of Voltage-gated potassium channel subunit beta-2 (Rattus norvegicus) (P62483 whole entry, looked up): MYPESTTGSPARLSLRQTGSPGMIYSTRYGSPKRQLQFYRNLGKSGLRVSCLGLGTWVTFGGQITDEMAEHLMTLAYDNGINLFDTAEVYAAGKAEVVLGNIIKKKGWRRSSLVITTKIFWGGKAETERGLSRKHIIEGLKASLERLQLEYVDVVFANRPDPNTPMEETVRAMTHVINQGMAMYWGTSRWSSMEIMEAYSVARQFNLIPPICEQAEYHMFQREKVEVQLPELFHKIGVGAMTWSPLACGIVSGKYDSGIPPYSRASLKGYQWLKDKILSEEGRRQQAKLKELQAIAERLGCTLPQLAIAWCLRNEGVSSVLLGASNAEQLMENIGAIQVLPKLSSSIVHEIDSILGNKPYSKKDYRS

SMILES	cell count [1]	inhibition [1]	inhibition of aggregation [2]	nuclei count [2] [%]	inhibition [3]	nuclei count [3] [%]	fluorescence slope [4]	NADPH fluorescence slope [5]	fluorescence slope [6]	inhibition [7]	inhibition [8]
COC(=O)c1ccc(COc2ncnc3c(Cl)cc(Cl)cc23)o1	406	-5% (inactive)	25.5% (inactive)	74.4	59.9% (inactive)	78.8	-0.433 (inactive)	-0.000426 (inactive)	0.00494 (inactive)	2.59% (inactive)	1.58% (inactive)
COC(=O)c1oc2ccc(OC)cc2c1N	669	5.5% (inactive)	18.1% (inactive)	85.1	-4.2% (inactive)	101	-0.523 (inactive)	5.1e-06 (inactive)	0.00575 (inactive)	-31.8% (inactive)	-55% (inactive)
CCOc1ccc2nc(NC(=O)C(NS(=O)(=O)c3cccs3)C(C)C)sc2c1 (stereo not given)	390	10% (inactive)	6.2% (inactive)	105	-146% (inactive)	122	-0.423 (inactive)	2.6e-05 (inactive)	0.00543 (inactive)	18.1% (inactive)	20.4% (inactive)
Cc1ccc(-c2c3c(=O)n(C)c(=O)n(C)c3cn2CCCN2CCOCC2)cc1	761	4.5% (inactive)	1.2% (inactive)	92.9	-32% (inactive)	116	-0.414 (inactive)	2.2e-05 (inactive)	0.00744 (inactive)	10.9% (inactive)	18.9% (inactive)
c1coc(-c2nnc(-c3cccs3)o2)c1	497	-1.7% (inactive)	13.3% (inactive)	75	-7.2% (inactive)	115	-0.51 (inactive)	-6.6e-07 (inactive)	0.00586 (inactive)	-25.9% (inactive)	-87.8% (inactive)
CN(C(=O)CSc1nc2c(c(=O)[nH]1)CCCC2)C1CCCCC1	820	-0.9% (inactive)	-33.2% (inactive)	117	-253% (inactive)	120	-0.504 (inactive)	4e-05 (inactive)	0.00553 (inactive)	4.83% (inactive)	18.3% (inactive)
COc1ccccc1-c1c(C)nn2c(N3CCC4(CC3)OCCO4)cc(C)nc12	540	-2.1% (inactive)	-9.7% (inactive)	91.2	-42.2% (inactive)	111	-0.545 (inactive)	-4.6e-05 (inactive)	0.00547 (inactive)	13.5% (inactive)	12.2% (inactive)
COC(=O)c1ccc(NC(=O)CN2C(=O)CSC2=O)cc1	454	3.1% (inactive)	-17.9% (inactive)	113	-41% (inactive)	109	-0.404 (inactive)	-3e-05 (inactive)	0.00594 (inactive)	7.22% (inactive)	10.7% (inactive)
C[N+]1=C2CCCCCN2C(O)(c2ccccc2)C1 (stereo not given)	546	-3% (inactive)	6.3% (inactive)	110	-1.4% (inactive)	130	-0.56 (inactive)	-3.1e-05 (inactive)	0.00533 (inactive)	12.5% (inactive)	17.2% (inactive)
CCOC(=O)CN1C2=NCCN2c2ccccc21	428	3.8% (inactive)	-1.1% (inactive)	76.3	-107% (inactive)	125	-0.605 (inactive)	-8.6e-06 (inactive)	0.00469 (inactive)	13.8% (inactive)	18.8% (inactive)
Cc1ccccc1-c1nc2ccccc2c(=O)n1C1CCS(=O)(=O)C1 (stereo not given)	368	3.8% (inactive)	-7.2% (inactive)	110	-4.7% (inactive)	102	-0.614 (inactive)	9.6e-06 (inactive)	0.00582 (inactive)	21% (inactive)	31% (inactive)
CCCCC(=NCCO)C1=C(O)C(C(=O)OC)C(C)(C)CC1=O (stereo not given)	473	1.8% (inactive)	0.5% (inactive)	102	-64.1% (inactive)	167	-0.407 (inactive)	5e-05 (inactive)	0.00804 (inactive)	16.3% (inactive)	18.4% (inactive)
O=C(CP(=O)(CO)CO)c1ccc(Cl)cc1	863	-2.9% (inactive)	18.9% (inactive)	119	2.9% (inactive)	126	-0.536 (inactive)	4.7e-05 (inactive)	0.00425 (inactive)	3.99% (inactive)	14.2% (inactive)
COc1ccc(NC(=O)CCCN2C(=O)C3C4C=CC(C4)C3C2=O)c(OC)c1 (stereo not given)	554	-1.8% (inactive)	5.1% (inactive)	94.8	49.6% (inactive)	62.2	-0.554 (inactive)	-2.9e-05 (inactive)	0.00549 (inactive)	9.13% (inactive)	20.8% (inactive)
O=C(Nc1cccc(C(=O)N2CCOCC2)c1)c1cccnc1	282	-15.4% (inactive)	-7.7% (inactive)	106	-25.3% (inactive)	116	-0.546 (inactive)	-0.000161 (inactive)	0.00393 (inactive)	-1.23% (inactive)	0.71% (inactive)
